According to ChEMBL document CHEMBL1687861, “Comazaphilones A-F, azaphilone derivatives from the marine sediment-derived fungus Penicillium commune QSD-17” (J Nat Prod, 2011):
Values after ≈ are worked out from the molar mass of the structure shown. Active and inactive are the calls of the source. The rule behind the calls is not given here.

What was measured:
Staphylococcus aureus = assay: Antimicrobial activity against methicillin-resistant Staphylococcus aureus after 18 hrs by broth microdilution method; type: functional
Method in brief: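 Broth microdilution MIC. Inoculum 5 × 10^5 cfu/mL. Concentration range 1024-1 μg/mL. Plates incubated 18 h at 35 °C in ambient air. The MIC was read at the end of incubation.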

Pseudomonas aeruginosa = assay: Antimicrobial activity against Pseudomonas aeruginosa after 18 hrs by broth microdilution method; type: functional
Method in brief: (§1)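 Broth microdilution MIC; inoculum 5 × 10^5 cfu/mL; compounds tested over 1024-1 μg/mL; plates incubated 18 h at 35 °C in ambient air; MIC taken as the read-out after incubation.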

Pseudomonas fluorescens = assay: Antimicrobial activity against Pseudomonas fluorescens after 18 hrs by broth microdilution method; type: functional; method in brief: as §1
Bacillus subtilis = assay: Antimicrobial activity against Bacillus subtilis after 18 hrs by broth microdilution method; type: functional; method in brief: as §1
Candida albicans = assay: Antimicrobial activity against Candida albicans after 18 hrs by broth microdilution method; type: functional; method in brief: as §1
DU-145 = assay: Cytotoxicity against human DU145 cells; type: functional, cell-based
HepG2 = assay: Cytotoxicity against human HepG2 cells; type: functional, cell-based
HeLa = assay: Cytotoxicity against human HeLa cells; type: functional, cell-based
MCF7 = assay: Cytotoxicity against human MCF7 cells; type: functional, cell-based
NCI-H460 = assay: Cytotoxicity against human NCI-H460 cells; type: functional, cell-based
SMMC-7721 = assay: Cytotoxicity against human SMMC7721 cells; type: functional, cell-based
SW1990 = assay: Cytotoxicity against human SW1990 cells; type: functional, cell-based

| Compound | MIC (Staphylococcus aureus) | MIC (Pseudomonas aeruginosa) | MIC (Pseudomonas fluorescens) | MIC (Bacillus subtilis) | MIC (Candida albicans) | Activity (DU-145) | Activity (HepG2) | Activity (HeLa) | Activity (MCF7) | Activity (NCI-H460) | Activity (SMMC-7721) | IC50 (SW1990) |
| --- | --- | --- | --- | --- | --- | --- | --- | --- | --- | --- | --- | --- |
| CC1(C)S[C@@H]2[C@H](NC(=O)[C@H](N)c3ccccc3)C(=O)N2[C@H]1C(=O)O [AMPICILLIN] | 8 µg/mL (≈ 22.9 µM) | 2 µg/mL (≈ 5.72 µM) | 4 µg/mL (≈ 11.4 µM) | 4 µg/mL (≈ 11.4 µM) |  |  |  |  |  |  |  |  |
| CCCC1=CC2=C(CO1)C(=O)[C@](C)(OC(=O)c1c(C)cc(O)cc1OC)[C@H](O)C2 [COMAZAPHILONE A] | > 256 µg/mL | > 256 µg/mL | > 256 µg/mL | > 256 µg/mL | > 256 µg/mL | inactive | inactive | inactive | inactive | inactive | inactive |  |
| CCCC1=CC2=C(CO1)C(=O)[C@](C)(OC(=O)c1c(C)cc(O)c(O)c1OC)[C@H](O)C2 [COMAZAPHILONE B] | 128 µg/mL (≈ 306 µM) | > 256 µg/mL | 128 µg/mL (≈ 306 µM) | 64 µg/mL (≈ 153 µM) | > 256 µg/mL | inactive | inactive | inactive | inactive | inactive | inactive |  |
| C/C=C/C1=CC2=C(CO1)C(=O)[C@](C)(OC(=O)c1c(C)cc(O)c(O)c1OC)[C@H](O)C2 [COMAZAPHILONE C] | 16 µg/mL (≈ 38.4 µM) | > 256 µg/mL | 64 µg/mL (≈ 154 µM) | 32 µg/mL (≈ 76.8 µM) | > 256 µg/mL | inactive | inactive | inactive | inactive | inactive | inactive |  |
| C/C=C/C1=CC2=C(CO1)C(=O)[C@](C)(O)[C@H](OC(=O)c1c(C)cc(O)cc1O)C2 [COMAZAPHILONE D] | 32 µg/mL (≈ 82.8 µM) | > 256 µg/mL | 16 µg/mL (≈ 41.4 µM) | > 256 µg/mL | > 256 µg/mL |  |  |  |  |  |  | 51 µM |
| C/C=C/C1=CC2=C(CO1)C(=O)[C@](C)(O)[C@H](OC(=O)c1c(C)cc(O)c(O)c1OC)C2 [COMAZAPHILONE E] | > 256 µg/mL | > 256 µg/mL | 32 µg/mL (≈ 76.8 µM) | 16 µg/mL (≈ 38.4 µM) | > 256 µg/mL |  |  |  |  |  |  | 26 µM |
| CCCC1=CC2=C(CO1)C(=O)[C@](C)(O)[C@H](OC(=O)c1c(C)cc(O)c(O)c1OC)C2 [COMAZAPHILONE F] | 128 µg/mL (≈ 306 µM) | > 256 µg/mL | 64 µg/mL (≈ 153 µM) | 128 µg/mL (≈ 306 µM) | > 256 µg/mL |  |  |  |  |  |  | 53 µM |
| O=c1[nH]cc(F)c(=O)[nH]1 [FLUOROURACIL] |  |  |  |  |  |  |  |  |  |  |  | 120 µM |
| NYSTATIN |  |  |  |  | 2 µM |  |  |  |  |  |  |  |
